Converted amounts (≈) assume the structure as drawn.
How the values were obtained:
Type in all cases: functional
FM3A = test: Inhibitory effect on proliferation of Murine mammary Carcinoma (FM3A); conditions: Mus musculus, read-out: ID50 (the source's name)
HeLa [1] = test: Minimum cytotoxic concentration against vaccinia virus in aneuploid (Hela) human cells
In short: (§1)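 Uninfected confluent monolayers (rabbit kidney, HeLa, Vero or E6SM) were incubated with compound for the same time as the antiviral assay. The value is the lowest concentration (µg/mL) that causes a microscopically detectable change in normal cell morphology.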

HeLa [2] = test: Minimum inhibitory concentration against vaccinia virus in aneuploid (Hela) human cells
Homo sapiens [3] = organism: Homo sapiens; test: Minimum cytotoxic concentration in diploid (E6SM) human cell culture; in short: as §1
Homo sapiens [4] = organism: Homo sapiens; test: Minimum inhibitory concentration against vaccinia virus in diploid (E6SM) human cell culture
Homo sapiens [5] = organism: Homo sapiens; test: Inhibitory effect on proliferation of Human B-Lymphoblast (Raji); conditions: read-out: ID50 (the source's name)
L1210 = test: Inhibitory effect on Proliferation of Murine Leukemia (L1210); conditions: Mus musculus, read-out: ID50 (the source's name)
Oryctolagus cuniculus [6] = organism: Oryctolagus cuniculus; test: Minimum cytotoxic concentration against herpes simplex virus in primary rabbit kidney cell cultures; in short: as §1
Oryctolagus cuniculus [7] = organism: Oryctolagus cuniculus; test: Antiviral activity in primary rabbit kidney cell cultures against Herpes Simplex virus type 1 (Fstrain)
Oryctolagus cuniculus [8] = organism: Oryctolagus cuniculus; test: Antiviral activity in primary rabbit kidney cell cultures against Herpes Simplex virus type 1 (KOS strain)
Oryctolagus cuniculus [9] = organism: Oryctolagus cuniculus; test: Antiviral activity in primary rabbit kidney cell cultures against Herpes Simplex virus type 1 (McIntyre strain)
Oryctolagus cuniculus [10] = organism: Oryctolagus cuniculus; test: Antiviral activity in primary rabbit kidney cell cultures against Herpes Simplex virus type 1 (TK-strain B2006)
Oryctolagus cuniculus [11] = organism: Oryctolagus cuniculus; test: Antiviral activity in primary rabbit kidney cell cultures against Herpes Simplex virus type 1 (TK-strain VMW I837)
Oryctolagus cuniculus [12] = organism: Oryctolagus cuniculus; test: Antiviral activity in primary rabbit kidney cell cultures against Herpes simplex virus type 2 Strain 196
Oryctolagus cuniculus [13] = organism: Oryctolagus cuniculus; test: Antiviral activity in primary rabbit kidney cell cultures against Herpes simplex virus type 2 Strain G
Oryctolagus cuniculus [14] = organism: Oryctolagus cuniculus; test: Antiviral activity in primary rabbit kidney cell cultures against Herpes simplex virus type 2 Strain Lyons
Oryctolagus cuniculus [15] = organism: Oryctolagus cuniculus; test: Antiviral activity in primary rabbit kidney cell cultures against vesicular stomatitis virus
[16] = Inhibitory effect on proliferation of Human T-Lymphoblast (Molt/4F) cells; conditions: read-out: ID50 (the source's name)
Vero [17] = test: Minimum inhibitory concentration against vaccinia virus in vero cells of African green monkey kidney; conditions: Chlorocebus sabaeus
Vero [18] = test: Minimum cytotoxic concentration in vero cells of African green monkey kidney; conditions: Chlorocebus sabaeus; in short: as §1
Oryctolagus cuniculus [19] = organism: Oryctolagus cuniculus; test: Antiviral activity in primary rabbit kidney cell cultures against vaccinia virus

Row | Structure (SMILES) | IC50 (FM3A) [µg/mL] | MCC (HeLa [1]) [µg/mL] | MIC (HeLa [2]) [µg/mL] | MCC (Homo sapiens [3]) [µg/mL] | MIC (Homo sapiens [4]) [µg/mL] | IC50 (Homo sapiens [5]) [µg/mL] | IC50 (L1210) [µg/mL] | MCC (Oryctolagus cuniculus [6]) [µg/mL] | MIC (Oryctolagus cuniculus [7]) [µg/mL] | MIC (Oryctolagus cuniculus [8]) [µg/mL] | MIC (Oryctolagus cuniculus [9]) [µg/mL] | MIC (Oryctolagus cuniculus [10]) [µg/mL] | MIC (Oryctolagus cuniculus [11]) [µg/mL] | MIC (Oryctolagus cuniculus [12]) [µg/mL] | MIC (Oryctolagus cuniculus [13]) [µg/mL] | MIC (Oryctolagus cuniculus [14]) [µg/mL] | MIC (Oryctolagus cuniculus [15]) [µg/mL] | IC50 [16] [µg/mL] | MIC (Vero [17]) [µg/mL] | MCC (Vero [18]) [µg/mL] | also measured
1 | Nc1ncnc2c1ncn2[C@@H]1O[C@H](COP(=O)([O-])OC[C@H]2O[C@H](n3cnc4c(N)ncnc43)[C@@H](O)[C@@H]2O)[C@@H](O)[C@@H]1O.[Na+] | 86.6 | > 400 | 200 | ≥ 400 | 20 | > 100 | > 100 | > 400 | 70 | 70 | 70 | 300 | 150 | 100 | 70 | 20 | > 400 | 43 | 70 | > 400 | MIC (Oryctolagus cuniculus [19]): 7 µg/mL
2 | Nc1ncnc2c1ncn2[C@@H]1O[C@H](CO)[C@@H](OP(=O)([O-])O[C@H]2[C@H](O)[C@H](n3cnc4c(N)ncnc43)O[C@@H]2CO)[C@@H]1O.[Na+] | > 100 | ≥ 400 | > 400 | > 400 | > 400 | > 100 | > 100 | > 400 | > 400 | > 400 | > 400 | > 400 | > 400 | > 400 | > 400 | > 400 | > 400 | > 100 | > 400 | ≥ 400 | MIC (Oryctolagus cuniculus [19]): 300 µg/mL
3 | Nc1ncnc2c1ncn2C1O[C@H](CO)[C@@H](OP(=O)([O-])OC[C@H]2OC(n3cnc4c(N)ncnc43)[C@H](O)[C@H]2O)[C@@H]1O.[Na+] (stereo partly specified) | 20.4 | 100 | 20 | ≥ 400 | 10 | 32.3 | 10 | 100 | 10 | 20 | 7 | 20 | 20 | 20 | 7 | 2 | > 40 | 23.3 | 20 | > 40 | MIC (Oryctolagus cuniculus [19]): 2 µg/mL
4 | Nc1ncnc2c1ncn2C1O[C@H](CO)C(OP(=O)([O-])OC[C@H]2OC(n3cnc4c(N)ncnc43)[C@@H](O)[C@@H]2O)[C@@H]1O.[Na+] (stereo partly specified) | 22.4 | ≥ 200 | 20 | > 400 | 2 | 30 | 22.2 | > 200 | 10 | 20 | 10 | 20 | 20 | 7 | 7 | 2 | > 100 | 13.6 | 20 | > 400 | MIC (Oryctolagus cuniculus [19]): 0.2 µg/mL
5 | Nc1ncnc2c1ncn2[C@@H]1O[C@H](COP(=O)(O)O)[C@@H](O)[C@@H]1O [VIDARABINE PHOSPHATE] | 23.9 | ≥ 400 | 20 | ≥ 400 | 7 | 32.6 | 24.2 | > 100 | 7 | 20 | 10 | 20 | 20 | 20 | 7 | 2 | > 400 | 18.5 | 20 | ≥ 200 | MIC (Oryctolagus cuniculus [19]): 0.2 µg/mL
6 | Nc1ncnc2c1ncn2[C@@H]1O[C@H](CO)[C@@H](O)[C@@H]1O [VIDARABINE] | 21.1 (≈ 79 µM) | > 200 | 20 (≈ 74.8 µM) | > 400 | 7 (≈ 26.2 µM) | 25.9 (≈ 96.9 µM) | 21 (≈ 78.6 µM) | > 100 | 7 (≈ 26.2 µM) | 20 (≈ 74.8 µM) | 10 (≈ 37.4 µM) | 20 (≈ 74.8 µM) | 20 (≈ 74.8 µM) | 20 (≈ 74.8 µM) | 7 (≈ 26.2 µM) | 7 (≈ 26.2 µM) | 20 (≈ 74.8 µM) | 16.7 (≈ 62.5 µM) | 70 (≈ 262 µM) | ≥ 400 | MIC (Oryctolagus cuniculus [19]): 2 µg/mL (≈ 7.48 µM)

From ChEMBL document CHEMBL1124280, “Synthesis and biological evaluation of isomeric dinucleoside monophosphates and monomethylphosphonates of 9-beta-D-arabinofuranosyladenine and related analogues” (1988)
